Assay results published in ChEMBL document CHEMBL1141613, “Conception of myeloperoxidase inhibitors derived from flufenamic acid by computational docking and structure modification” (Bioorg Med Chem, 2008).

Experiments:
[1] = molecular target: T1, Myeloperoxidase (Homo sapiens) (UniProt P05164); assay: Inhibition of chlorinating activity of recombinant myeloperoxidase at 4 uM by taurine assay
T1 sequence (whole entry): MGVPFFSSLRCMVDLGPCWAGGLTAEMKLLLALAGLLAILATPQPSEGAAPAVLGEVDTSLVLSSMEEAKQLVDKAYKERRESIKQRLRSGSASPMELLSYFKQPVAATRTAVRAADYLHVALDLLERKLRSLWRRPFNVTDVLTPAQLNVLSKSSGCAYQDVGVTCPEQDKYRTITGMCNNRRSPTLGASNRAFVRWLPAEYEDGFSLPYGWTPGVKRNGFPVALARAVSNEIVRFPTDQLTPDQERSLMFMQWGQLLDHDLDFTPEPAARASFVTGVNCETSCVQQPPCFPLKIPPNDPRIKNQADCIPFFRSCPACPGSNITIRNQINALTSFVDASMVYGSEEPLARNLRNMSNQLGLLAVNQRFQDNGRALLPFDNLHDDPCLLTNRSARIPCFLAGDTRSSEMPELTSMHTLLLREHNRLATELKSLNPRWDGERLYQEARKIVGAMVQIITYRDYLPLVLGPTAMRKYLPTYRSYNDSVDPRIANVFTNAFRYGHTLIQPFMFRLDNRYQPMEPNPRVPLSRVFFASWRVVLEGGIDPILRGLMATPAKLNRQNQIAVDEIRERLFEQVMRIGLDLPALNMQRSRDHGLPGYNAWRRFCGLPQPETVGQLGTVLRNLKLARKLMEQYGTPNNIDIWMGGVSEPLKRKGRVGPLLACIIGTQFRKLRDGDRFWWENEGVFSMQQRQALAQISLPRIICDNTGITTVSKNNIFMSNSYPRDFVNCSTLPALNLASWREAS
Summary of the method: (§1)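 Recombinant MPO (~25 nM) in pH 7.4 phosphate (10 mM)/NaCl 300 mM with taurine (15 mM) and compound (0–20 μM) at 37 °C; started with H2O2 (100 μM), stopped after 5 min with catalase. Taurine chloramine measured with TNB. No inhibitor = 0%, no H2O2 = 100%. At least 3 determinations. IC50 from three-parameter sigmoid fit.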

[2] = Hypochlorous acid scavenging activity at 1 uM by taurine assay; assay type: functional
Summary of the method: (§2)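 No enzyme; HOCl (60 μM) added to pH 7.4 phosphate buffer (10 mM phosphate/300 mM NaCl) with taurine (15 mM) and compound (0.5, 1, 2, 4 μM) at 37 °C. Catalase added after 5 min. Taurine chloramine quantified with 0.45 mM TNB.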

[3] = LDL oxidation at 300 uM by ELISA
[4] = Hypochlorous acid scavenging activity at 0.5 uM by taurine assay; assay type: functional; summary of the method: as §2
[5] = Hypochlorous acid scavenging activity at 2 uM by taurine assay; assay type: functional; summary of the method: as §2
[6] = molecular target: T1, Myeloperoxidase (Homo sapiens); assay: Inhibition of chlorinating activity of recombinant myeloperoxidase at 2 uM by taurine assay; summary of the method: as §1
Myeloperoxidase = molecular target: T2, Myeloperoxidase (Homo sapiens, UniProt P05164); assay: Inhibition of chlorinating activity of recombinant myeloperoxidase by taurine assay; assay type: single protein format; summary of the method: as §1
T2 sequence (P05164 whole entry): T1 sequence (whole entry)

[7] = Hypochlorous acid scavenging activity at 4 uM by taurine assay; assay type: functional; summary of the method: as §2
[8] = molecular target: T1, Myeloperoxidase (Homo sapiens); assay: Inhibition of chlorinating activity of recombinant myeloperoxidase at 0.5 uM by taurine assay; summary of the method: as §1
[9] = molecular target: T1, Myeloperoxidase (Homo sapiens); assay: Inhibition of chlorinating activity of recombinant myeloperoxidase at 1 uM by taurine assay; summary of the method: as §1
[10] = LDL oxidation at 5 uM by ELISA
[11] = LDL oxidation at 30 uM by ELISA
[12] = LDL oxidation at 15 uM by ELISA

For `O=C(O)c1cc(F)ccc1Nc1cccc(C(F)(F)F)c1`, the inhibition [1] was 76%, the Activity [2] was 2% and the level, % of control [3] was 9%. For the same molecule, the Activity [4] was 3.3%, the Activity [5] was 1.9% and the inhibition [6] was 63%. For the same molecule, the IC50 (Myeloperoxidase) was 1.8 µM, the Activity [7] was 3% and the inhibition [8] was 37%. It also gave an inhibition [9] of 49%.

Work on `O=C(Nc1ccc(C(=O)O)c(Nc2cccc(C(F)(F)F)c2)c1)c1ccccc1` yielded an inhibition [1] of 35%, an Activity [2] of 0% and an Activity [4] of 1%. The Activity [5] was 0%, the inhibition [6] was 25% and the IC50 (Myeloperoxidase) was 58 µM. For the same molecule, the Activity [7] was 2%, the inhibition [8] was 11% and the inhibition [9] was 15%.

Molecule `O=C(O)c1cc(O)ccc1Nc1cccc(C(F)(F)F)c1` has an Activity [2] of 2%, a level, % of control [3] of 53% and an Activity [4] of 2%. For the same molecule, the Activity [5] was 2.5% and the Activity [7] was 2%.

With `Nc1ccc(C(=O)O)c(Nc2cccc(C(F)(F)F)c2)c1` the level, % of control [10] was 79%, the level, % of control [11] was 56% and the Activity [2] was 2%. The level, % of control [3] was 29%, the Activity [4] was 1% and the Activity [5] was 2%. It also gave a level, % of control [12] of 70% and an Activity [7] of 3%.

`O=C(O)c1ccccc1Nc1cccc(C(F)(F)F)c1` [FLUFENAMIC ACID] showed a level, % of control [10] of 97%, a level, % of control [11] of 23% and an inhibition [1] of 64%. It also gave an Activity [2] of 1.1%, a level, % of control [3] of 10% and an Activity [4] of 2%. For the same molecule, the Activity [5] was 1.6%, the inhibition [6] was 52% and the level, % of control [12] was 82%. The IC50 (Myeloperoxidase) was 1.8 µM, the Activity [7] was 1.7% and the inhibition [8] was 25%. For the same molecule, the inhibition [9] was 40%.

Work on `O=C(O)c1cccc(Nc2cccc(C(F)(F)F)c2)c1C(=O)O` yielded an IC50 (Myeloperoxidase) of over 100 µM.

`CC(=O)Nc1ccc(C(=O)O)c(Nc2cccc(C(F)(F)F)c2)c1` showed a level, % of control [10] of 122%, a level, % of control [11] of 61% and an inhibition [1] of 42%. For the same molecule, the Activity [2] was 2%, the level, % of control [3] was 29% and the Activity [4] was 1%. It also gave an Activity [5] of 2%, an inhibition [6] of 33% and a level, % of control [12] of 86%. It also gave an IC50 (Myeloperoxidase) of 14 µM, an Activity [7] of 1% and an inhibition [8] of 12%. The inhibition [9] was 24%.

With `O=C(O)c1cc(Cl)ccc1Nc1cccc(C(F)(F)F)c1` the inhibition [1] was 74%, the Activity [2] was 0.4% and the level, % of control [3] was 112%. It also gave an Activity [4] of 1%, an Activity [5] of 2% and an inhibition [6] of 57%. The IC50 (Myeloperoxidase) was 1.6 µM, the Activity [7] was 1% and the inhibition [8] was 29%. It also gave an inhibition [9] of 42%.

For `O=C(CCCO)Nc1ccc(C(=O)O)c(Nc2cccc(C(F)(F)F)c2)c1`, the inhibition [1] was 20%, the Activity [2] was 0% and the Activity [4] was 0%. The Activity [5] was -1%, the inhibition [6] was 12.2% and the IC50 (Myeloperoxidase) was over 100 µM. It also gave an Activity [7] of 1%, an inhibition [8] of 8.5% and an inhibition [9] of 12%.

`O=C(O)c1ccc([N+](=O)[O-])cc1Nc1cccc(C(F)(F)F)c1` gave a level, % of control [10] of 121%, a level, % of control [11] of 135% and an inhibition [1] of 55%. The Activity [2] was 0%, the level, % of control [3] was 16% and the Activity [4] was 0%. It also gave an Activity [5] of 1%, an inhibition [6] of 43% and a level, % of control [12] of 143%. It also gave an IC50 (Myeloperoxidase) of 5 µM, an Activity [7] of 2% and an inhibition [8] of 29%. For the same molecule, the inhibition [9] was 29%.

Molecule `O=C(O)c1cc(Br)ccc1Nc1cccc(C(F)(F)F)c1` has an inhibition [1] of 79%, an Activity [2] of 2% and a level, % of control [3] of 29%. The Activity [4] was 3%, the Activity [5] was 3% and the inhibition [6] was 65%. For the same molecule, the IC50 (Myeloperoxidase) was 1.8 µM, the Activity [7] was 4.9% and the inhibition [8] was 36%. The inhibition [9] was 51%.

In the case of `NCCCC(=O)Nc1ccc(C(=O)O)c(Nc2cccc(C(F)(F)F)c2)c1`, the inhibition [1] is reported as 49%, the Activity [2] is reported as 2% and the Activity [4] is reported as 1%. The Activity [5] was 2%, the inhibition [6] was 35% and the IC50 (Myeloperoxidase) was 5.5 µM. For the same molecule, the Activity [7] was 1%, the inhibition [8] was 12% and the inhibition [9] was 21%.

With `O=C(O)/C=C/C(=O)Nc1ccc(C(=O)O)c(Nc2cccc(C(F)(F)F)c2)c1` the inhibition [1] was 0.3%, the Activity [2] was -1% and the Activity [4] was -1%. For the same molecule, the Activity [5] was 0%, the inhibition [6] was 0.1% and the IC50 (Myeloperoxidase) was over 100 µM. For the same molecule, the Activity [7] was 2%, the inhibition [8] was 0.3% and the inhibition [9] was 0.6%.
